Results: ChEMBL document CHEMBL2040727, “Substituted thiazoles VI. Synthesis and antitumor activity of new 2-acetamido- and 2 or 3-propanamido-thiazole analogs” (2012)

Key:
Type in all cases: functional
[1] = tested on: UO-31; experiment: Growth inhibition of human UO31 cells at 10 uM after 48 hrs by coulter counter analysis; settings: UO-31, 48 h, read-out: GI
Summary of the method: (§1)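 Single-dose screen in the NCI 60 cell line panel. Cells grown in RPMI 1640 with 10% FBS. Compounds dissolved in DMSO and diluted in phosphate buffered saline, final DMSO under 1%. Duplicate wells seeded from culture at 6 × 10⁴ cells/ml. Incubated 48 h at 37 °C, humidified, 5% CO2. Cells diluted tenfold in saline and Coulter-counted. Percent growth inhibition computed against PBS/DMSO controls.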

[2] = tested on: BT-549; experiment: Growth inhibition of human BT549 cells at 10 uM after 48 hrs by coulter counter analysis; settings: BT-549, 48 h, read-out: GI
Summary of the method: (§2)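 Single-dose NCI 60-line panel screen of test compounds. Cells grown in RPMI 1640 with 10% FBS. Compounds dissolved in DMSO, then diluted in phosphate buffer saline (final DMSO below 1%). Wells run in duplicate at 6 × 10⁴ cells/ml. Controls held PBS and DMSO at matching dilutions. Incubation 48 h at 37 °C under humidified 5% CO2. Cells diluted tenfold in saline and counted by Coulter counter. Percent growth inhibition taken from mean-graph of treated-cell growth.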

[3] = tested on: RPMI-8226; experiment: Growth inhibition of human RPMI8226 cells at 10 uM after 48 hrs by coulter counter analysis; settings: RPMI-8226, 48 h, read-out: GI; summary of the method: as §2
[4] = tested on: CAKI-1; experiment: Growth inhibition of human Caki1 cells at 10 uM after 48 hrs by coulter counter analysis; settings: CAKI-1, 48 h, read-out: GI; summary of the method: as §2
[5] = tested on: U-251; experiment: Growth inhibition of human U251 cells at 10 uM after 48 hrs by coulter counter analysis; settings: U-251, 48 h, read-out: GI; summary of the method: as §1
[6] = tested on: OVCAR-8; experiment: Growth inhibition of human OVCAR8 cells at 10 uM after 48 hrs by coulter counter analysis; settings: OVCAR-8, 48 h, read-out: GI; summary of the method: as §2
[7] = tested on: ACHN; experiment: Growth inhibition of human ACHN cells at 10 uM after 48 hrs by coulter counter analysis; settings: read-out: GI; summary of the method: as §2
[8] = Growth inhibition of human NCI-ADR-RES cells at 10 uM after 48 hrs by coulter counter analysis; settings: read-out: GI; summary of the method: as §2
[9] = tested on: HOP-92; experiment: Growth inhibition of human HOP92 cells at 10 uM after 48 hrs by coulter counter analysis; settings: HOP-92, 48 h, read-out: GI; summary of the method: as §2
[10] = tested on: SR; experiment: Growth inhibition of human SR cells at 10 uM after 48 hrs by coulter counter analysis; settings: read-out: GI; summary of the method: as §1
[11] = tested on: A549; experiment: Growth inhibition of human A549/ATCC cells at 10 uM after 48 hrs by coulter counter analysis; settings: A549, 48 h, read-out: GI; summary of the method: as §2
[12] = tested on: NCI-H23; experiment: Growth inhibition of human NCI-H23 cells at 10 uM after 48 hrs by coulter counter analysis; settings: NCI-H23, 48 h, read-out: GI; summary of the method: as §2
[13] = tested on: SNB-75; experiment: Growth inhibition of human SNB75 cells at 10 uM after 48 hrs by coulter counter analysis; settings: SNB-75, 48 h, read-out: GI; summary of the method: as §1
[14] = tested on: CCRF-CEM; experiment: Growth inhibition of human CCRF-CEM cells at 10 uM after 48 hrs by coulter counter analysis; settings: read-out: GI; summary of the method: as §2
[15] = tested on: K562; experiment: Growth inhibition of human K562 cells at 10 uM after 48 hrs by coulter counter analysis; settings: K562, 48 h, read-out: GI; summary of the method: as §2
[16] = tested on: HOP-62; experiment: Growth inhibition of human HOP62 cells at 10 uM after 48 hrs by coulter counter analysis; settings: HOP-62, 48 h, read-out: GI; summary of the method: as §2
[17] = tested on: 786-0; experiment: Growth inhibition of human 786-0 cells at 10 uM after 48 hrs by coulter counter analysis; settings: 786-0, 48 h, read-out: GI; summary of the method: as §2
[18] = tested on: OVCAR-5; experiment: Growth inhibition of human OVCAR5 cells at 10 uM after 48 hrs by coulter counter analysis; settings: OVCAR-5, 48 h, read-out: GI; summary of the method: as §2
[19] = tested on: NCI-H460; experiment: Growth inhibition of human NCI-H460 cells at 10 uM after 48 hrs by coulter counter analysis; settings: NCI-H460, 48 h, read-out: GI; summary of the method: as §2
[20] = tested on: OVCAR-3; experiment: Growth inhibition of human OVCAR3 cells at 10 uM after 48 hrs by coulter counter analysis; settings: OVCAR-3, 48 h, read-out: GI; summary of the method: as §2
[21] = tested on: SN12C; experiment: Growth inhibition of human SN12C cells at 10 uM after 48 hrs by coulter counter analysis; settings: read-out: GI; summary of the method: as §2
[22] = tested on: SF-295; experiment: Growth inhibition of human SF295 cells at 10 uM after 48 hrs by coulter counter analysis; settings: SF-295, 48 h, read-out: GI; summary of the method: as §2
[23] = tested on: KM12; experiment: Growth inhibition of human KM12 cells at 10 uM after 48 hrs by coulter counter analysis; settings: KM12, 48 h, read-out: GI; summary of the method: as §2
[24] = tested on: SK-MEL-5; experiment: Growth inhibition of human SK-MEL-5 cells at 10 uM after 48 hrs by coulter counter analysis; settings: SK-MEL-5, 48 h, read-out: GI; summary of the method: as §2
[25] = tested on: NCI-H226; experiment: Growth inhibition of human NCI-H226 cells at 10 uM after 48 hrs by coulter counter analysis; settings: NCI-H226, 48 h, read-out: GI; summary of the method: as §2
[26] = tested on: SK-MEL-28; experiment: Growth inhibition of human SK-MEL-28 cells at 10 uM after 48 hrs by coulter counter analysis; settings: SK-MEL-28, 48 h, read-out: GI; summary of the method: as §2
[27] = tested on: MDA-MB-231; experiment: Growth inhibition of human MDA-MB-231 cells at 10 uM after 48 hrs by coulter counter analysis; settings: MDA-MB-231, 48 h, read-out: GI; summary of the method: as §2
[28] = tested on: SW-620; experiment: Growth inhibition of human SW620 cells at 10 uM after 48 hrs by coulter counter analysis; settings: SW-620, 48 h, read-out: GI; summary of the method: as §1
[29] = tested on: HCT-116; experiment: Growth inhibition of human HCT116 cells at 10 uM after 48 hrs by coulter counter analysis; settings: HCT-116, 48 h, read-out: GI; summary of the method: as §2
[30] = tested on: DU-145; experiment: Growth inhibition of human DU145 cells at 10 uM after 48 hrs by coulter counter analysis; settings: DU-145, 48 h, read-out: GI; summary of the method: as §2
[31] = tested on: MDA-MB-468; experiment: Growth inhibition of human MDA-MB-468 cells at 10 uM after 48 hrs by coulter counter analysis; settings: MDA-MB-468, 48 h, read-out: GI; summary of the method: as §2
[32] = tested on: T47D; experiment: Growth inhibition of human T47D cells at 10 uM after 48 hrs by coulter counter analysis; settings: read-out: GI; summary of the method: as §1
[33] = tested on: EKVX; experiment: Growth inhibition of human EKVX cells at 10 uM after 48 hrs by coulter counter analysis; settings: read-out: GI; summary of the method: as §2
[34] = tested on: NCI-H322M; experiment: Growth inhibition of human NCI-H322M cells at 10 uM after 48 hrs by coulter counter analysis; settings: read-out: GI; summary of the method: as §2
[35] = tested on: HT-29; experiment: Growth inhibition of human HT-29 cells at 10 uM after 48 hrs by coulter counter analysis; settings: HT-29, 48 h, read-out: GI; summary of the method: as §2
[36] = tested on: PC-3; experiment: Growth inhibition of human PC3 cells at 10 uM after 48 hrs by coulter counter analysis; settings: PC-3, 48 h, read-out: GI; summary of the method: as §2

Compound | inhibition of growth at 10 µM [1] | inhibition of growth at 10 µM [2] | inhibition of growth at 10 µM [3] | inhibition of growth at 10 µM [4] | inhibition of growth at 10 µM [5] | inhibition of growth at 10 µM [6] | inhibition of growth at 10 µM [7] | inhibition of growth at 10 µM [8] | inhibition of growth at 10 µM [9] | inhibition of growth at 10 µM [10] | inhibition of growth at 10 µM [11] | inhibition of growth at 10 µM [12] | inhibition of growth at 10 µM [13] | inhibition of growth at 10 µM [14] | inhibition of growth at 10 µM [15] | inhibition of growth at 10 µM [16] | inhibition of growth at 10 µM [17] | inhibition of growth at 10 µM [18] | inhibition of growth at 10 µM [19] | inhibition of growth at 10 µM [20] | further results
Cc1csc(NC(=O)C(C)N2CCN(c3ccccc3)CC2)n1 (configuration not stated) | 17.9% | < 10% | < 10% | < 10% | < 10% | < 10% | < 10% | < 10% | < 10% | < 10% | < 10% | < 10% | 24% | < 10% | < 10% | < 10% | < 10% | < 10% | < 10% | < 10% | inhibition of growth at 10 µM [21]: < 10%; inhibition of growth at 10 µM [22]: < 10%; inhibition of growth at 10 µM [23]: < 10%; inhibition of growth at 10 µM [24]: < 10%; inhibition of growth at 10 µM [25]: 11.7%; inhibition of growth at 10 µM [26]: < 10%; inhibition of growth at 10 µM [27]: < 10%; inhibition of growth at 10 µM [28]: < 10%; inhibition of growth at 10 µM [29]: < 10%; inhibition of growth at 10 µM [30]: < 10%; inhibition of growth at 10 µM [31]: < 10%; inhibition of growth at 10 µM [32]: < 10%; inhibition of growth at 10 µM [33]: < 10%; inhibition of growth at 10 µM [34]: < 10%; inhibition of growth at 10 µM [35]: < 10%; inhibition of growth at 10 µM [36]: < 10%
CCOC(=O)c1sc(NC(=O)C(C)N(CC)CC)nc1C (configuration not stated) | < 10% | < 10% | < 10% | 12% | < 10% | < 10% | < 10% | < 10% | < 10% | < 10% | < 10% | < 10% | 16.4% | < 10% | < 10% | < 10% | < 10% | < 10% | < 10% | < 10% | inhibition of growth at 10 µM [21]: < 10%; inhibition of growth at 10 µM [22]: < 10%; inhibition of growth at 10 µM [23]: < 10%; inhibition of growth at 10 µM [24]: < 10%; inhibition of growth at 10 µM [25]: < 10%; inhibition of growth at 10 µM [26]: < 10%; inhibition of growth at 10 µM [27]: < 10%; inhibition of growth at 10 µM [28]: < 10%; inhibition of growth at 10 µM [29]: < 10%; inhibition of growth at 10 µM [30]: < 10%; inhibition of growth at 10 µM [31]: < 10%; inhibition of growth at 10 µM [32]: < 10%; inhibition of growth at 10 µM [33]: < 10%; inhibition of growth at 10 µM [34]: < 10%; inhibition of growth at 10 µM [35]: < 10%; inhibition of growth at 10 µM [36]: < 10%
